E-selectin induc: E-selectin induction in HUVECs, primary screen, imaging, HUVEC, immunofluorescence imaging, single point | P16581 | normalized: neutral wells 0, TNF-alpha wells 100 | activation, % at 7.58 µM | 260,000 compounds, 0.37% hits;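 active = mean E-selectin-positive cell signal at least 10% of the positive control, reached in at least 60% of replicates, without over 20% cell loss; inconclusive = no rule given, readout overlaps actives, possibly toxicity-flagged; inactive = the rest, including those meeting only one limit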
Target sequence (P16581 whole entry, looked up): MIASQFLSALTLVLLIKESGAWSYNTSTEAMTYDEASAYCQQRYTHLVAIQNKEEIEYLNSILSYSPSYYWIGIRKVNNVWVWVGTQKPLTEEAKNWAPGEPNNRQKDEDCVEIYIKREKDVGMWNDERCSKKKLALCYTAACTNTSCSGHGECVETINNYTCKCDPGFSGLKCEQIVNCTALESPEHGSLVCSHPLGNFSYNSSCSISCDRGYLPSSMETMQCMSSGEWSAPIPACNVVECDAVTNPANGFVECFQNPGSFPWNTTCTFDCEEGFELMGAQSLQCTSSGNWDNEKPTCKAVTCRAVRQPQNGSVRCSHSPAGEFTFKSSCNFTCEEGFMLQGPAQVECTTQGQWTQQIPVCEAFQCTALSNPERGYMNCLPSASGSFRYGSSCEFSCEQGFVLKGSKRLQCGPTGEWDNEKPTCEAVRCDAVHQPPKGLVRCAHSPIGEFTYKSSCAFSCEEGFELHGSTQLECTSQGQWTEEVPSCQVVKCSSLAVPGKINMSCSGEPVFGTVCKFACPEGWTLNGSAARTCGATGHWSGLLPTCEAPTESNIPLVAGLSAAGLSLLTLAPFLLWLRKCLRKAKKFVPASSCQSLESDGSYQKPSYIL
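System: HUVEC, human umbilical vein endothelial cells; quantity: 3,000 cells/well; buffer or medium: EGM-2 medium, gelatin-coated wells; dosing: single-point compound dose; detection: immunofluorescence imaging; evaluation: % PE-positive cells; benchmarks: TNF-alpha, DMSO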
SIRT5 block: SIRT5 desuccinylase inhibitors, primary screen, biochemical, fluorescence imaging, single point, set 5. NAD-dependent protein deacylase sirtuin-5, mitochondrial (Homo sapiens), Q9NXA8. Purified SirT5, succinyl-peptide AMC, trypsin-coupled fluorescence. inhibition, % at 15 µM. 330,000 compounds, 1.1% hits. AID 652115, 2013; in the data active = inhibition above about 15%; inconclusive = no clear call, values can overlap the other calls
DENV2 CPE: inhibitors of DENV2 cytopathic effect, primary screen, cell-based, plate reader, single concentration; DENV2-infected cells, cytopathic effect rescue; CPE inhibition, % at 9.99 µM; 350,000 compounds, 1.7% hits; in the data active = CPE inhibition above about 20%, passing the limit was not always enough; inconclusive = no clear call, values can overlap the other calls; tested in BHK-21 cells
Of the large screens only hits and unclear results are named; the others gave an inactive call. An excerpt weighted towards active compounds, which were near 2.8% of everything screened.

O=C(NC1CCCC1)N1CC2(C1)[C@H](c1ccccc1)[C@@H](CO)N2CC1CCOCC1	DENV2 CPE 38
CO[C@@H]1CN(C)C(=O)c2cc(NC(C)=O)ccc2OC[C@@H](C)N(Cc2nccs2)C[C@@H]1C	none
O=C(C[C@@H]1CC[C@@H]2[C@H](COC[C@@H](O)CN2Cc2cccc(Cl)c2)O1)N1CCCCC1	none
COc1cc([C@H]2Oc3c(OC)cc(CCCO[C@@H]4O[C@H](CO)[C@@H](O)[C@H](O)[C@H]4O)cc3[C@@H]2CO)ccc1O	SIRT5 block 25 (no result: E-selectin induc)
C[C@H](CO)N1C[C@H](C)[C@@H](CN(C)Cc2ccncc2)Oc2c(NC(=O)Nc3ccc4c(c3)OCO4)cccc2C1=O	none
COc1ccccc1NC(=O)N1C[C@H]2[C@@H](c3ccccc31)[C@@H](CO)N2C(=O)c1ccccc1	none (no result: DENV2 CPE)
Cn1cnc(S(=O)(=O)N2C[C@H](O)COC[C@H]3O[C@H](CC(=O)NC4CCCC4)CC[C@@H]32)c1	none
C[C@]12CCC(=O)CC1CCC1C2CC[C@@]2(C)C1CC[C@@]21CCO1 (some centres undefined)	E-selectin induc 50
O=C(Nc1ccc2oc(=O)ccc2c1)c1ccc(-c2cccc([N+](=O)[O-])c2)o1	DENV2 CPE 27
C/C=C/c1cnc2c(c1)C(=O)N([C@@H](C)CO)C[C@H](C)[C@@H](CN(C)C(=O)C1CCC1)O2	none (no result: SIRT5 block, DENV2 CPE)
C[C@@H]1CN([C@@H](C)CO)C(=O)c2cc(NS(C)(=O)=O)ccc2O[C@H]1CN(C)C(=O)Nc1ccc2c(c1)OCO2	none
COc1ccc(-c2c(-c3cc(OC)cc(OC)c3)n(C)c3ccc(Br)cc23)cc1	DENV2 CPE 31.9 (no result: SIRT5 block)
COc1cc(NC(=S)N2CCOCC2)c(OC)cc1Cl	E-selectin induc 26 (no result: SIRT5 block)
CCCNC(=O)Nc1ccc2c(c1)OC[C@@H](C)N(C(=O)C1CCCCC1)C[C@H](C)[C@@H](OC)CN(C)C2=O	none
O=C(Nc1nc2ccccc2s1)c1ccc([N+](=O)[O-])o1	none
CO[C@@H]1CC[C@@H]2CCN(C)C(=O)C[C@H](c3ccccc3)CN(C)C(=O)c3cccc(C#N)c3OC[C@@H]1O2	SIRT5 block 25.4
C[C@@H]1CCCCO[C@@H](CN(C)Cc2ccncc2)[C@H](C)CN([C@@H](C)CO)C(=O)c2cc(NC(=O)Nc3ccc4c(c3)OCO4)ccc2O1	none
COc1ccccc1-c1c(C)nn2c(NCCN3CCCC3)cc(C)nc12	E-selectin induc 94.4
CCCNC(=O)N(C)C[C@@H]1Oc2cc(C#C[C@@H](C)O)ccc2S(=O)(=O)N([C@@H](C)CO)C[C@@H]1C	none
O=C1CN(C(=O)COC(=O)c2cccs2)c2ccccc2N1	E-selectin induc 80
Cc1noc(C)c1S(=O)(=O)Nc1ccc2c(c1)C(=O)N([C@H](C)CO)C[C@H](C)[C@H](CN(C)S(=O)(=O)c1ccccc1)OCCCC[C@H](C)O2	none
N#Cc1cccc(-c2ccc([C@@H]3[C@@H](CO)N4CCCCN(C(=O)Nc5ccc(F)cc5)C[C@@H]34)cc2)c1	none
Cc1noc(C)c1NC(=O)Nc1ccc2c(c1)CC(=O)N([C@@H](C)CO)C[C@@H](C)[C@H](CN(C)S(=O)(=O)c1cccs1)O2	none
CCCC(=O)Nc1ccc2c(c1)C(=O)N(C)C[C@H](OC)[C@@H](C)CN(Cc1ccc(-c3ccccn3)cc1)[C@@H](C)CO2	none (no result: SIRT5 block)
CNc1ccc(C(=O)c2ccccc2C(=O)O)cc1[N+](=O)[O-]	none (no result: E-selectin induc)
O=C(NCC[C@H]1CC[C@@H](NC(=O)Nc2cc(F)ccc2F)[C@H](CO)O1)Nc1ccc(F)cc1	SIRT5 block 32.7
O=C(C[C@@H]1CC[C@@H](NC(=O)c2ccc(F)cc2)[C@@H](CO)O1)NCCc1ccncc1	DENV2 CPE 23.3
Nc1[nH]c(C(=O)c2ccccc2)c(-c2ccc(F)cc2)c1C(=O)NCCc1c[nH]c2ccccc12	none
CC(=O)N(C)C[C@@H]1Oc2cc(C#Cc3ccccc3F)ccc2S(=O)(=O)N([C@H](C)CO)C[C@@H]1C	none
O=C(NC1CCCC1)C(C1CC1)n1c(C2CC2)nc2ccccc21 (centres undefined)	none
CN(C)CCCNC(=O)C[C@@H]1CC[C@@H]2[C@H](COC[C@@H](O)CN2S(=O)(=O)c2ccc(F)cc2)O1	none
C[C@@H]1CN([C@H](C)CO)C(=O)c2cc(NC(=O)C3CCCCC3)ccc2O[C@@H](C)CCCCO[C@@H]1CN(C)S(C)(=O)=O	none (no result: SIRT5 block, DENV2 CPE)
COc1cccc(CNC(=O)CCNC(=O)c2ccco2)c1	none
Cc1ccc2ccc(C(Nc3ccccc3)c3ccc(C(C)C)cc3)c(O)c2n1 (centres undefined)	none
O=S(=O)(O)c1cccc2c(N=Nc3ccc(O)c4ncccc34)cccc12	SIRT5 block 34 (no result: E-selectin induc, DENV2 CPE)
C[C@@H]1CN([C@@H](C)CO)C(=O)Cc2cc(NC(=O)Cc3ccccc3)ccc2O[C@H]1CN(C)Cc1ccc(Cl)c(Cl)c1	DENV2 CPE 26.3
C[C@H](CO)N1C[C@H](C)[C@H](CN(C)C(=O)C2CC2)Oc2cc(C#Cc3ccncc3)ccc2S1(=O)=O	none

High-throughput results as filed in PubChem.
